Measured values published in PMC12749109 (Nature Communications, 2025).
“Also recorded” adds a separate entry of the source. Like-named read-outs stand apart in the source and are kept apart here.

Experiments:
DSS-induced colitis [1] = assay: DSS-induced colitis with M871 or SNAP37889 ± cGAL29, overall; format: in vivo; settings: mouse
Outline: (§1)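 Male C57BL/6 mice (20 ± 2 g, 7–8 weeks) received 3% DSS with daily i.p. test peptide (3 μM). A GALR2 or GALR3 antagonist (10 nmol/mouse, in 10% DMSO/40% PEG 300/30% Tween-20/20% saline) was given 30 min before each peptide dose. Controls followed the standard DSS protocol.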

Caco2 cells [2] = assay: RT-qPCR cytokine expression, Caco2 cell inflammation model with GALR antagonists; format: cell-based, human; settings: Caco-2 inflammation model, IL-1β + TNF-α
DSS-induced colitis [3] = assay: DSS-induced colitis with M871 or SNAP37889 ± cGAL53, overall; format: in vivo; settings: mouse, 3% DSS; antagonist 10 nmol/mouse + cGAL53 3 μM
Outline: as §1

Gnaq = assay: 2% DSS colitis in Gnaq cKO mice, overall; format: in vivo, mouse; settings: Gnaq cKO (gut epithelial) mice, vs AAV control mice
Outline: (§2)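 Male Arrb2fl/fl or Gnaqfl/fl mice (7–8 weeks) were fasted overnight, anaesthetised, and given 100 μL AAV8-Vil-cre or AAV8-Vil-null (1E+11 vg/mL) by catheter 4 cm into the colon. One week later they received 2% DSS in drinking water for 7 days. Read-outs were body weight, DAI, colon length, H&E, serum IL-6/IL-1β ELISA, and colonic Il6/Tnf/Il1b/Tgfb1/Tjp1/Ocln mRNA.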

GALR2 [4] = assay: CRE-luc luciferase; format: cell-based; settings: HEK293, GALR2, luciferase, 12 h
Outline: (§3)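 HEK293 cells were transfected (Lipofectamine) with empty pcDNA3.1 or GALR plasmid (2 μg) plus CRE, NFAT-RE or SRE luciferase reporter. After 36 h, medium was replaced with serum-free medium containing test peptide, diluted in DMEM from a 1 mM water stock, for 12 h. Luciferase was read 48 h post-transfection. Technical triplicate; mean ± SD; 37 °C, 5% CO2.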

GALR3 [5] = assay: DSS-induced colitis in Galr3-KO mice, overall; format: in vivo, mouse; settings: 3% DSS, cGAL53 3 μM
mGALR2 mutants = assay: Tango β-arrestin2 recruitment, binding-site mutants; format: cell-based, mouse
ZO-1, occludin [6] = assay: IHC of ZO-1 and occludin in colon, DSS-induced colitis, wild-type mice; format: in vivo; settings: mouse colon, 3% DSS, peptide 3 μM daily i.p.
Outline: (§4)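 Colon sections from DSS-treated mice were incubated overnight at 4 °C with anti-ZO-1 (1:1000) or anti-occludin (1:200), then HRP-conjugated secondary antibody. Signal was developed with DAB, sections counterstained with hematoxylin, and staining quantified by image analysis.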

GALR1 [7] = assay: NFAT-luc luciferase; format: cell-based; settings: HEK293, GALR1, luciferase, 12 h
Outline: as §3

colon transcriptome = assay: RNA-seq of colon tissue, DSS-induced colitis mice; format: in vivo; settings: mouse colon
Outline: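 Total RNA was extracted from mouse colon with Trizol, sequenced on BGIseq500 and mapped to the mouse genome. Data were analysed in R and reported as mean ± SEM.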

GALR2 [8] = assay: DSS-induced colitis in Galr2-KO mice, overall; format: in vivo, mouse; settings: Galr2-KO mice (or GALR2 inhibition where stated), cGAL53 3 μM
GALR3 [9] = assay: NFAT-luc luciferase; format: cell-based; settings: HEK293, GALR3, luciferase, 12 h
Outline: as §3

DSS-induced colitis [10] = assay: H&E histology/HAI and endoscopy, DSS-induced colitis, wild-type mice; format: in vivo; settings: mouse, 3% DSS, peptide 3 μM daily i.p.
Outline: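 Colons from mice given 3% DSS (8 days) and daily i.p. test peptide (3 μM) were fixed in 4% paraformaldehyde, paraffin-embedded, sectioned and H&E-stained. Sections were scored for epithelial damage, inflammatory infiltration, crypt loss and ulceration; n = 6/group.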

[11] = Tolerability of peptide alone in healthy male mice, overall; format: in vivo, mouse; settings: daily i.p. for six consecutive days
Outline: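 Healthy male mice received daily i.p. test peptide for six consecutive days alongside a saline-injected control group. Body weight, water intake, food intake and colon length were recorded.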

GALR3 [12] = assay: SRE-luc luciferase; format: cell-based; settings: HEK293, GALR3, luciferase, 12 h
Outline: as §3

GALR2 [13] = assay: Tango and BRET β-arrestin2 recruitment; format: cell-based
Outline: (§5)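 Tango assay used HTLA cells, a HEK293T line expressing a tTA-dependent luciferase reporter and β-arrestin2, transfected with GALR plasmid (2 μg). Test peptide in serum-free DMEM was added 36 h post-transfection for 12 h, then luciferase activity was measured. Mean ± SD.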

GALR1 [14] = assay: SRE-luc luciferase; format: cell-based; settings: HEK293, GALR1, luciferase, 12 h
Outline: as §3

[15] = test system: DSS-induced intestinal inflammation; format: in vivo, chicken; settings: chicken, 4% DSS oral gavage, daily i.p. peptide
Outline: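 Forty 21-day-old male yellow-feathered broilers were split into control, DSS and two peptide groups under 24 h light, with free food and water. DSS groups were gavaged with […] of 4% DSS daily from day 21 to 29. Treated birds got 100 μL of 50 μM peptide i.p. daily. TNF-α, IL-1β and IL-6 were measured by ELISA in jejunum/ileum homogenates (1:9 w/v ice-cold PBS, pH 7.4; 5000 × g, 10 min, 4 °C).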

DSS-induced colitis [16] = assay: DSS-induced colitis in wild-type mice, overall therapeutic efficacy; format: in vivo, mouse; settings: for alleviation of colitis / intestinal inflammation, overall: chicken and mouse colitis models, overall statement
GALR1 [17] = assay: CRE-luc luciferase; format: cell-based; settings: HEK293, GALR1, luciferase, 12 h
Outline: as §3

DSS-induced colitis [18] = assay: DSS-induced colitis, female mice, overall therapeutic efficacy; format: in vivo, mouse; settings: female C57BL/6 mice, 2.5% DSS, peptide 3 μM daily i.p.
Outline: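 Female C57BL/6 mice (9–10 weeks, 20 ± 2 g) were randomised into four groups and given 2.5% DSS in drinking water ad libitum for 8 days, with daily i.p. test peptide (3 μM). Body weight was recorded daily. Colon length was measured after sacrifice, and distal colon was fixed in 4% formalin.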

GALR2 [19] = assay: NFAT-luc luciferase; format: cell-based; settings: HEK293, GALR2, luciferase, 12 h
Outline: as §3

GALR1 [20] = assay: Tango β-arrestin2 recruitment, HTLA cells; format: cell-based
Outline: as §5

Caco2 cells [21] = assay: RT-qPCR cytokine expression, Caco2 cell inflammation model; format: cell-based, human; settings: IL-1β + TNF-α
TNBS-induced colitis = TNBS-induced colitis in C57BL/6 mice, overall therapeutic efficacy; format: in vivo, mouse; settings: TNBS intrarectal, peptide 3 μM
Outline: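 Male C57BL/6 mice (8–12 weeks) under 1.5% isoflurane received 100 μL of 2.5% TNBS (5% TNBS in water mixed 1:1 with ethanol) into the colon lumen. Controls received 50% ethanol only. Test peptide was given at 3 μM. Weight was monitored daily, and mice were killed 72 h after induction for colon length and histology; n = 6/group.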

intestinal barrier = assay: FD4 intestinal permeability, Galr2-KO mice; format: in vivo, mouse; settings: Galr2-deficient mice, DSS
Outline: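 Mice were fasted 12 h before and during the test, then gavaged with FITC-dextran FD4 (25 mg/mL in 0.05 M PBS) at 20 mL/kg. Plasma was collected 3 h later, diluted 1:2 in PBS, and fluorescence read at excitation 490 nm / emission 520 nm.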

GALR3 [22] = assay: Tango β-arrestin2 recruitment, HTLA cells; format: cell-based
Outline: as §5

GALR2b = assay: Tango β-arrestin2 recruitment, HTLA cells; format: cell-based, chicken
Outline: as §5

ARRB2 = assay: 2% DSS colitis in Arrb2 cKO mice, overall; format: in vivo, mouse; settings: Arrb2 cKO (gut epithelial) mice, vs AAV control mice
Outline: as §2

GALR3 [23] = assay: CRE-luc luciferase; format: cell-based; settings: HEK293, GALR3, luciferase, 12 h
Outline: as §3

GALR2 [24] = assay: G protein versus β-arrestin2 signaling bias at GALR2; format: cell-based
GALR2 [25] = assay: SRE-luc luciferase; format: cell-based; settings: HEK293, GALR2, luciferase, 12 h
Outline: as §3

ZO-1, occludin [26] = assay: IHC of ZO-1 and occludin in colon, Galr2-KO mice; format: in vivo, mouse; settings: DSS, compared with Galr2 KO-DSS group
Outline: as §4

O=C1C(=Nc2cccc(C(F)(F)F)c2)c2ccccc2N1c1ccccc1 [SNAP37889]
effect of antagonist on therapeutic efficacy of cGAL29 (DSS-induced colitis [1]): exerted inhibitory effects on the therapeutic efficacy of cGAL29 | block of anti-inflammatory effect of cGAL53 by antagonist (Caco2 cells [2]): not by SNAP37889 | effect of antagonist on ability of cGAL53 to alleviate colitis (DSS-induced colitis [3]): cGAL53 was still effective in treating colitis symptoms in mice

GWTLNSAGYLLGPRRIDHLLMIKEMPIARGREEAPGA-YAVDNHRSFNDKHGFT-NH2 [cGAL53]
ability to alleviate weight loss, colon shortening, intestinal damage, inflammation (Gnaq): significantly reduced | Gs (CRE-luc) activation (GALR2 [4]): can activate; also recorded: activated | colitis symptoms (GALR3 [5]): significant improvement in colitis symptoms | β-arrestin2 recruitment after mutation of predicted unique binding sites (mGALR2 mutants): affected | ZO-1 and occludin protein and mRNA levels (ZO-1, occludin [6]): markedly enhanced | Gq (NFAT-luc) activation (GALR1 [7]): not GALR1 | DSS-changed pathways (KEGG) (colon transcriptome): significantly modulated | expression levels of immune-related genes (colon transcriptome): significantly reduced | inflammation-related pathways (GSVA) (colon transcriptome; compared to cGAL29): significantly greater reductions | colitis symptoms / effects of cGAL53 (GALR2 [8]): abolished in Galr2-deficient mice; also recorded: did not exhibit any change; also recorded: completely abolishes the effects of cGAL53 | Gq (NFAT-luc) activation (GALR3 [9]): can activate | endoscopic and colon tissue damage scores (DSS-induced colitis [10]): most pronounced improvements | body weight, water and food intake, colon length (tolerability) [11]: neither peptide affected body weight, water, and food intake, nor colon length, indicating good tolerability | Gi (SRE-luc) activation (GALR3 [12]): can activate | ARRB2 (β-arrestin2) recruitment (GALR2 [13]): significantly enhanced; also recorded: preferentially activated ARRB2 | Gi (SRE-luc) activation (GALR1 [14]): not GALR1 | IBD-related symptoms in DSS-treated chickens [15]: ameliorated IBD-related symptoms in chickens, manifested as reductions of body weight loss, intestinal bleeding points and tissue damage | IBD-related symptoms in DSS-treated chickens ([15]; listed as GAL53): superior therapeutic efficacy | colitis symptoms (DSS-induced colitis [16]; WT mice, 3% DSS, cGAL53 3 μM): significant improvement in colitis symptoms | alleviation of colitis / intestinal inflammation, overall (DSS-induced colitis [16]): superior therapeutic efficacy compared to the conserved GAL29 peptide; also recorded: superior protective effects against DSS-induced inflammation in both chickens and mice; also recorded: alleviates colitis-associated weight loss, colon shortening, bleeding, and inflammation in both chickens and mice; also recorded: greater therapeutic efficacy in treating intestinal inflammation in chickens and mice | alleviation of colitis / intestinal inflammation, overall (DSS-induced colitis [16]; listed as GAL53): superior protective effects against intestinal inflammation in birds and mammals; also recorded: exerts protective effects in chemical models of IBD | alleviation of colitis / intestinal inflammation, overall (DSS-induced colitis [16]; listed as chicken GAL53): superior efficacy over the conserved GAL29 | DSS-induced body weight reduction, colon shortening and DAI increase (DSS-induced colitis [16]; mouse, 3% DSS in drinking water, peptide 3 μM daily i.p.): superior therapeutic efficacy over the shorter galanin variants (cGAL29 and hGAL30); also recorded: superior therapeutic efficacy in mouse colitis compared to cGAL29 | Gs (CRE-luc) activation (GALR1 [17]): not GALR1 | therapeutic effect in female mice with DSS-induced colitis (DSS-induced colitis [18]): superior therapeutic benefits | Gq (NFAT-luc) activation (GALR2 [19]): can activate; also recorded: activated | ARRB2 (β-arrestin2) recruitment (GALR1 [20]): significantly enhanced | concentration giving (similar) anti-inflammatory effect (Caco2 cells [21]): 0.1 µM | expression of Il6, Il23 and Tgfb1 induced by IL-1β and TNF-α (Caco2 cells [21]; RT-qPCR): reduced | TNBS-induced colitis (colon length, histopathological damage) (TNBS-induced colitis): more effective than cGAL29, nearly reversing the colon length and histopathological damage | circulating FD4 tracer levels (intestinal barrier): remained unchanged | ARRB2 (β-arrestin2) recruitment (GALR3 [22]): significantly enhanced | ARRB2 (β-arrestin2) recruitment (GALR2b): significantly enhanced | therapeutic effects (weight loss, colon shortening, intestinal damage, inflammation) (ARRB2): significantly diminished; also recorded: negated the therapeutic effects | Gs (CRE-luc) activation (GALR3 [23]): can activate | bias at GALR2 (GALR2 [24]): β-arrestin2- biased agonizts of GALR2 | G protein activation / ARRB2 recruitment via GALR2 (GALR2 [24]; GALR2, overall statement): significantly enhances the recruitment of ARRB2 to GALR2 | Gi (SRE-luc) activation (GALR2 [25]): can activate; also recorded: activated | expression of ZO-1 and occludin (ZO-1, occludin [26]): did not increase
